# Measured values reported in article PMC4975651 (Molecular cell, 2016).
# Columns and labels:
# [1] = tested on: GST-tagged ZMYND8-PB (ZMYND8-PHD/Bromo); experiment: Peptide pull-down assay, GST-tagged ZMYND8-PB; format: binding, human; details: biotinylated peptides
# Outline: (§1)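 Biotinylated histone peptides were used to pull down GST-tagged ZMYND8 fragments expressed in bacteria from a GST-fusion vector. These fragments were PHD/Bromo, PHD/Bromo/PWWP, or deletion mutants of PHD/Bromo. The deletion mutants were tested against the H3 (1-21) peptide.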
# [2] = tested on: ZMYND8-PBP, alanine mutation of E124; experiment: ITC, ZMYND8-PBP alanine mutant of E124; format: binding, human; details: H3K4me0 (1-25aa)
# Outline: (§2)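 ZMYND8 PHD/Bromo/PWWP region, with its point and deletion mutants, was cloned into a bacterial GST-fusion expression vector and expressed as recombinant protein. Binding to histone H3 peptides was measured by isothermal titration calorimetry, and KD was taken from the titration.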
# [3] = tested on: N-terminal truncated version of ZMYND8-PBP (residue 103-426); experiment: ITC, N-terminal truncated ZMYND8-PBP; format: binding, human; details: H3K4me0 (1-25aa)
# Outline: as §2
# ZMYND8-PBP, F109D = experiment: ITC, ZMYND8-PBP F109D; format: binding, human; details: H3K4me0 (1-25aa), relative to ZMYND8-PBP
# Outline: as §2
# [4] = tested on: ZMYND8-PBP, alanine mutation of D96; experiment: ITC, ZMYND8-PBP alanine mutant of D96; format: binding, human; details: H3K4me0 (1-25aa)
# Outline: as §2
# [5] = tested on: ZMYND8-PBP, alanine mutation of D104; experiment: ITC, ZMYND8-PBP alanine mutant of D104; format: binding, human; details: H3K4me0 (1-25aa)
# Outline: as §2
# ZMYND8-PHD = experiment: Peptide pull-down assay, ZMYND8-PHD alone; format: binding, human; details: H3 (1-21) peptide
# Outline: as §1
# ZMYND8-PBP, D108A = experiment: ITC, ZMYND8-PBP alanine mutant of D108; format: binding, human; details: H3K4me0 (1-25aa)
# Outline: as §2
# [6] = target: T1, ZMYND8-PHD/Bromo/PWWP (ZMYND8-PBP) (Homo sapiens, UniProt Q9ULU4); experiment: Isothermal titration calorimetry; format: binding; details: ITC
# T1 sequence (Q9ULU4 93-426 isoform Q9ULU4-10): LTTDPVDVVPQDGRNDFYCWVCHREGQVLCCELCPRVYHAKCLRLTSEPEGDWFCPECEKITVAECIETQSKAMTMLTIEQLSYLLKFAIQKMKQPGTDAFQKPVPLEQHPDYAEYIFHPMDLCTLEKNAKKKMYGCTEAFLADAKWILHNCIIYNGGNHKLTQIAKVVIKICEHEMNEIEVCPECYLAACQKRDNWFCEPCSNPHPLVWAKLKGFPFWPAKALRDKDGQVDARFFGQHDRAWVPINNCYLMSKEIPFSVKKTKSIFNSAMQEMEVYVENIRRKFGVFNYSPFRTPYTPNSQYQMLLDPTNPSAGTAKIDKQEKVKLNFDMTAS
# Outline: as §2
# [7] = target: T2, ZMYND8-PHD/Bromo (ZMYND8-PB) (Homo sapiens, UniProt Q9ULU4); experiment: Isothermal titration calorimetry; format: binding; details: ITC
# T2 sequence (Q9ULU4 75-268 limits assumed): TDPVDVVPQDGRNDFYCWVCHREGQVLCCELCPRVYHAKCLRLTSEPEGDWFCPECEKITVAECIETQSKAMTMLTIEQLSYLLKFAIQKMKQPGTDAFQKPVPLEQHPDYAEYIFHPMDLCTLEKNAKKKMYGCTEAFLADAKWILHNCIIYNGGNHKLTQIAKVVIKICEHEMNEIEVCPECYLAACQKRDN
# Outline: as §2
# [8] = tested on: ZMYND8-PBP, alanine mutation of D99; experiment: ITC, ZMYND8-PBP alanine mutant of D99; format: binding, human; details: H3K4me0 (1-25aa)
# Outline: as §2
substance,measurement,setting,value
"H3K4me0: unmethylated H3K4 (H3 [1-21aa]; referred to as ""H3K4me0"")","interaction with ZMYND8-PB (pull-down), 300 mM NaCl wash",[1],interacted
same,H3K4me0-binding activity of mutant,[2],significant losses
same,H3K4me0-binding activity of truncated ZMYND8-PBP,[3],significant losses
same,enhancement of PBP's binding activity by F109D,"ZMYND8-PBP, F109D",~ 11 fold
same,H3K4me0-binding activity of mutant,[4],significant losses
same,H3K4me0-binding activity of mutant,[5],significant losses
same,interaction with ZMYND8-PHD alone (pull-down),ZMYND8-PHD,did not interact
same,H3K4me0-binding activity of mutant,"ZMYND8-PBP, D108A",significant losses
same,Kd,[6],~7.2 µM
same,Kd,[7],~15 µM
same,H3K4me0-binding activity of mutant,[8],significant losses
